In ChEMBL document CHEMBL1165883, “Synthesis, evaluation and computational studies on a series of acetophenone based 1-(aryloxypropyl)-4-(chloroaryl) piperazines as potential atypical antipsychotics” (2010):
Active and inactive are the calls of the source. The calls are words filed in the database; no cut-off is given here.

Tests used:
Mus musculus [1] = experiment: Antipsychotic activity in ip dosed albino lyka mouse assessed as reversal of apomorphine-induced stereotype response administered 10 mins prior to apomorphine challenge after 10 to 30 mins; type: functional
Method in brief: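 Mice of either sex (26–38 g) received vehicle, compound or clozapine (positive control), then apomorphine 2.5 mg kg^-1 after 10 min. Stereotypy was scored over 60 s in an inverted 500 ml beaker at 10, 15, 20, 25 and 30 min post-apomorphine: 1 = rearing, sniffing or grooming; 2 = licking or biting. Three dose levels, chosen by initial titration.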

Mus musculus [2] = experiment: Antipsychotic activity in ip dosed albino lyka mouse assessed as reversal of apomorphine-induced mesh climbing response administered 10 mins prior to apomorphine challenge after 10 to 30 mins; type: functional
Method in brief: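 Mice of either sex (26–38 g), six per group, habituated singly in a wire-mesh cage (13 cm diameter, 14 cm high). Compound, saline (control) or clozapine (positive control) given ip; apomorphine 2.5 mg kg^-1 ip 10 min later. Climbing was scored over 60 s in the mesh cage at 10, 15, 20, 25 and 30 min: 1 = one–three paws on mesh, 2 = all four. Three titrated dose levels.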

In the case of `CC(=O)c1ccc(OCCCN2CCN(C(=O)c3ccccc3Cl)CC2)cc1`, the Activity (Mus musculus [1]) is reported as “Active” and the ED50 (Mus musculus [2]) is reported as “inactive”.
In the case of `CC(=O)c1ccc(OCCCN2CCN(C(=O)c3ccc(Cl)cc3)CC2)cc1`, the Activity (Mus musculus [1]) is reported as “Active” and the ED50 (Mus musculus [2]) is reported as “inactive”.
For `CC(=O)c1ccccc1OCCCN1CCN(C(=O)c2ccccc2Cl)CC1`, the Activity (Mus musculus [1]) was “Active” and the ED50 (Mus musculus [2]) was “inactive”.
`CC(=O)c1ccc(OCCCN2CCN(Cc3ccc(Cl)cc3)CC2)cc1` gave an ED50 (Mus musculus [2]) of 50 mg/kg.
With `CC(=O)c1ccccc1OCCCN1CCN(C(=O)c2ccc(Cl)cc2)CC1` the Activity (Mus musculus [1]) was “Active” and the ED50 (Mus musculus [2]) was “inactive”.
`CC(=O)c1ccc(OCCCN2CCN(Cc3ccccc3Cl)CC2)cc1` was tested, and the ED50 (Mus musculus [2]) was 23 mg/kg.
In the case of `CC(=O)c1ccccc1OCCCN1CCN(Cc2ccccc2Cl)CC1`, the ED50 (Mus musculus [2]) is reported as 10.5 mg/kg.
In the case of `Clc1ccc(CN2CCN(Cc3ccc(Cl)cc3)CC2)cc1`, the Activity (Mus musculus [1]) is reported as 1.02 and the ED50 (Mus musculus [2]) is reported as 10.5 mg/kg.
`CC(=O)c1ccccc1OCCCN1CCN(Cc2ccc(Cl)cc2)CC1` gave an ED50 (Mus musculus [2]) of 10 mg/kg.
Compound `Clc1ccccc1CN1CCN(Cc2ccccc2Cl)CC1` has an Activity (Mus musculus [1]) of 0.86 and an ED50 (Mus musculus [2]) of 7.2 mg/kg.
